What was measured:
[1] = target: T1, Bile acid receptor (Homo sapiens) (UniProt Q96RI1); test: Agonist activity at FXR in human HepG2 cells assessed as induction of SHP mrNA expression at 1 uM by quantitative PCR method; assay type: cell-based
T1 sequence (whole entry): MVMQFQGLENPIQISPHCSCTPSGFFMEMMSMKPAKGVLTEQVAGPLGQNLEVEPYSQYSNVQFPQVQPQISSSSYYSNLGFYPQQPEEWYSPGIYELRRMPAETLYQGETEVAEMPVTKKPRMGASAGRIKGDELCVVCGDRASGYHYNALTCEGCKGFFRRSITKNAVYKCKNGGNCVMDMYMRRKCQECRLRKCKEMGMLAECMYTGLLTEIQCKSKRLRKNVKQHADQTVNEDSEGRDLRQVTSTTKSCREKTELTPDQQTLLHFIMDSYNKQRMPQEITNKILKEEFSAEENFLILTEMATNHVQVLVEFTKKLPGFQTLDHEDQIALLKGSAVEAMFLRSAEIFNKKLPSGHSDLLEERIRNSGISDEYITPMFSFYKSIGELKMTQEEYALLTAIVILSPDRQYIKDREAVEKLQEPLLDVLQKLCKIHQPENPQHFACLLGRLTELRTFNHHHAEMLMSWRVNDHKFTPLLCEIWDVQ
How it was run: (§1)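 HepG2 cells were seeded at 2 × 10⁶ per well. After 24 h they were switched to MEM with 1% charcoal-stripped FCS, and 24 h later dosed with compound (0.1, 0.3, 1, 3, 10 μM; 0.1% DMSO final) for 24 h. Total RNA was reverse transcribed and analysed by qPCR, GAPDH-normalized, ΔΔCt method. Samples were run in duplicate in ≥4 independent experiments.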

[2] = target: T1, Bile acid receptor (Homo sapiens); test: Agonist activity at FXR in human HepG2 cells assessed as induction of SHP mrNA expression at 3 uM by quantitative PCR method; assay type: cell-based; how it was run: as §1
[3] = target: T1, Bile acid receptor (Homo sapiens); test: Agonist activity at FXR in human HepG2 cells assessed as induction of CYP7A1 mrNA expression at 0.1 uM by quantitative PCR method; assay type: cell-based; how it was run: as §1
[4] = target: T1, Bile acid receptor (Homo sapiens); test: Agonist activity at FXR in human HepG2 cells assessed as induction of CYP7A1 mrNA expression at 0.3 uM by quantitative PCR method; assay type: cell-based; how it was run: as §1
[5] = target: T1, Bile acid receptor (Homo sapiens); test: Agonist activity at FXR in human HepG2 cells assessed as induction of OSTalpha mrNA expression at 0.3 uM by quantitative PCR method; assay type: cell-based; how it was run: as §1
[6] = target: T1, Bile acid receptor (Homo sapiens); test: Agonist activity at FXR in human HepG2 cells assessed as induction of OSTalpha mrNA expression at 3 uM by quantitative PCR method; assay type: cell-based; how it was run: as §1
[7] = target: T1, Bile acid receptor (Homo sapiens); test: Agonist activity at FXR in human HepG2 cells assessed as induction of OSTalpha mrNA expression at 10 uM by quantitative PCR method; assay type: cell-based; how it was run: as §1
[8] = target: T2, Peroxisome proliferator-activated receptor delta (Homo sapiens, UniProt Q03181); test: Activity at GAL4-tagged PPARdelta (unknown origin) expressed in COS7 cells assessed as receptor transactivation by luciferase reporter gene assay; assay type: cell-based, COS-7
T2 sequence (Q03181 whole entry): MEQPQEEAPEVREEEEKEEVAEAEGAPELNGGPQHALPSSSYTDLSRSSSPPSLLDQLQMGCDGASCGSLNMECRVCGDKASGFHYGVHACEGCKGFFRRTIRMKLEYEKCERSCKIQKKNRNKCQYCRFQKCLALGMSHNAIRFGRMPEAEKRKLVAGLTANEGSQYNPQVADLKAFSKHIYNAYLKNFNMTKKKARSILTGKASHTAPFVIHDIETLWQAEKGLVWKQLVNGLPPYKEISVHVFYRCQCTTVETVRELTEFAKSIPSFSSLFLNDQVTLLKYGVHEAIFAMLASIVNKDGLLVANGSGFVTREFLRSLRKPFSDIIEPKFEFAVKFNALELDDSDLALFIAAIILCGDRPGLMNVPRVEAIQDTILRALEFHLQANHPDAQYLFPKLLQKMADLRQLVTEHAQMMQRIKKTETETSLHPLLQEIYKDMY
How it was run: (§2)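 Each PPAR subtype was tested as a Gal4 fusion carrying the human hinge region and LBD (cDNA from human monocytes) in transiently transfected COS-7 cells (Lipofectamine LTX), with a pFR-Luc reporter and pRL-SV40 for normalization. Compound in 0.1% DMSO was added 5 h post-transfection and incubated overnight. Firefly/renilla RLU was scaled to 1 μM GW7647 (α), L165,041 (δ) or pioglitazone (γ).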

[9] = target: T3, Peroxisome proliferator-activated receptor alpha (Homo sapiens, UniProt Q07869); test: Activity at GAL4-tagged PPARalpha (unknown origin) expressed in COS7 cells assessed as receptor transactivation by luciferase reporter gene assay; assay type: cell-based, COS-7; how it was run: as §2
T3 sequence (Q07869 whole entry): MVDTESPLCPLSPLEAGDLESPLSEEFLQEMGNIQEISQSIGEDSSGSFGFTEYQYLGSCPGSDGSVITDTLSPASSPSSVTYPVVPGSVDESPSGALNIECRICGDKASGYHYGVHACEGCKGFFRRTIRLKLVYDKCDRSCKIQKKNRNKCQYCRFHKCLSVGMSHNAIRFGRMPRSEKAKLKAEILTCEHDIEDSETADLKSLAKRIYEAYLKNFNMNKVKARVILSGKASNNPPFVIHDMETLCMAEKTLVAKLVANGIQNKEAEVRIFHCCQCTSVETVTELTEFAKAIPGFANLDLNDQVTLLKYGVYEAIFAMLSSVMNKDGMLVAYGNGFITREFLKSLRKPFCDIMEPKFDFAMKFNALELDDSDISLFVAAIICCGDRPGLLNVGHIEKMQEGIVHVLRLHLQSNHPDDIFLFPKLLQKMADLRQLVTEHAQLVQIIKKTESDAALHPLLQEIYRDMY

[10] = species: Homo sapiens; test: Selectivity index, ratio of EC50 for GAL4-tagged PPARgamma (unknown origin) to EC50 for human FXR
[11] = species: Homo sapiens; test: Selectivity index, ratio of EC50 for GAL4-tagged PPARdelta (unknown origin) to EC50 for human FXR
[12] = species: Homo sapiens; test: Selectivity index, ratio of EC50 for human TGR5 to EC50 for human FXR
[13] = test system: HeLa; test: Cytotoxicity against human HeLa cells assessed as compound concentration causing reduction in cell viability by reporter gene assay; assay type: cell-based
[14] = test system: HepG2; test: Cytotoxicity against human HepG2 cells assessed as compound concentration causing reduction in cell viability by LDH release assay; assay type: cell-based
How it was run: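 HepG2 cells were plated at 3 × 10⁴ per well. After 24 h they were switched to DMEM with 1% FCS and treated for 48 h; 2% Triton X-100 added 2 h before reading served as 100%. LDH reagent was added to the supernatant for 20 min and absorbance read at 490/690 nm. Triplicates, ≥3 independent repeats.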

[15] = test system: HepG2; test: Cytotoxicity against human HepG2 cells assessed as compound concentration causing reduction in cell viability by WST1 assay; assay type: cell-based
How it was run: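 WST-1 viability in HepG2 cells (3 × 10⁴ per well) in DMEM with 1% FCS, after 48 h exposure to 1, 10, 30 and 100 μM compound. Controls were Revlotron 100 μM (positive) and zileuton 100 μM or DMEM/1% DMSO (negative). WST reagent was added for 45 min and absorbance read at 450/620 nm; untreated set as 100%. Three repeats in triplicate.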

Activity [1]: 181%
Activity [2]: 185%
Activity [3]: 52%
Activity [4]: 59%
Activity [5]: 198%
Activity [6]: 149%
Activity [7]: 234%
EC50 [8]: 3 µM
EC50 [9]: > 10 µM
Ratio EC50 [10]: 375
Ratio EC50 [11]: > 1000
Ratio EC50 [12]: > 1000
Compound: COc1ccc(C(=O)Nc2cccc(C(=O)O)c2)c(NC(=O)c2ccc(C(C)(C)C)cc2)c1
Activity [13]: >= 30 uM
Activity [14]: >= 30 uM
Activity [15]: >= 30 uM
